According to publication PMC7797908 (iScience, 2021):

System: CAspII
Experiment: Michaelis-Menten kinetics of L-asparagine hydrolysis
Type: biochemical, uncultured Gemmatimonadota bacterium
Conditions: free enzyme; assay pH and temperature only in supplement
Outline: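 Synthetic codon-optimised gene fused to a C-terminal His6 tag in pET21a(+) and expressed in E. coli. Mid-log cultures in LB were induced with 0.2 mM IPTG for 3 hours at 30°C. Protein was purified on nickel-agarose; the preparation was enriched but not fully pure. Km was fitted to the classical Michaelis-Menten equation with L-asparagine as substrate, reported as mean ± SEM.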

Km: 350 ± 20 µM
SMILES: NC(=O)C[C@H](N)C(=O)O [L-asparagine]
